The results in this text go back to paper PMC3479660 (Thrombosis and haemostasis, 2012).

In assay [1] the target is T1, P2Y12 receptor (Homo sapiens, UniProt Q9H244). Nature of the assay: [35S]GTPγS binding in isolated platelet membranes. Type of assay: biochemical. For orientation: GTPγS resists hydrolysis and so accumulates on activated G proteins.
Assay [2] has as its system human platelets. Nature of the assay: LTA with PRP: TRAP-mediated platelet aggregation. The conditions noted are these: 30 μM FPP, TRAP 15 μM. Type of assay: cell-based.
The test system of assay [3] is washed platelets. It counts as cell-based, human. The conditions noted are these: intermediates 30 μM vs 2-MeSADP 0.04 μM.
Assay [4] concerns human platelets. The assay is described as follows: LTA with PRP: LPA-stimulated platelet shape change. It counts as cell-based. The method in brief:
(§1)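 Turbidimetric light transmission aggregometry was run on human PRP normalised to 300,000 cells/μl. Platelets were pre-treated for 5 min with 30 μM test compound, then given 10 μM LPA. Shape change was taken from the traces (n=10). Aggregation was reported as mean platelet aggregation in % (n=8).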

Assay [5] relates to human platelets. The assay is described as follows: LTA: 2-MeSADP-stimulated platelet aggregation. It counts as cell-based. The conditions noted are these: for effect on 2-MeSADP-stimulated platelet aggregation: 30 μM test compound, 30 nM 2-MeS-ADP, PRP. The method in brief: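 In human PRP (300,000 cells/μl), aggregation was stimulated with 2-MeSADP (30 nM) with or without 30 μM test compound. Full 2-MeSADP concentration-response curves were run alone or after pre-incubation with 15 or 30 μM test compound. Values were normalised to 2-MeSADP alone and EC50 was derived from the curves; n=6.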

In assay [6] the test system is human platelets. Nature of the assay: LTA with PRP: epinephrine-mediated platelet aggregation. It counts as cell-based. The conditions noted are these: 30 μM FPP, epinephrine 1 μM. In outline: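 For light transmission aggregometry, human platelets were normalised to 300,000 cells/μl and exposed to 30 μM test compound before agonist. Epinephrine was added at 1 μM (n=15); the TRAP arm had n=7. Representative traces accompanied the bar data.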

For assay [7], the system named is washed platelets. The assay is described as follows: Calcium flux assay on platelets. Type of assay: cell-based, human. The conditions noted are these: 30 μM FPP.
In assay [8] the target is T1, P2Y12 receptor. Nature of the assay: [3H]PSB-0413 radioligand competition binding, Sf9 insect cell membranes. The conditions noted are these: for rank order of potency at labelled binding sites: unpublished data of the authors. (In general: Displacement assays read how much labelled ligand stays bound in the presence of the test substance.)
Assay [9] relates to human platelets. Nature of the assay: LTA with PRP: LPA-stimulated platelet aggregation. Type of assay: cell-based. The conditions noted are these: 30 μM test compound pre-incubated, LPA 10 μM. In outline:
as §1

T1 sequence (Q9H244 whole entry): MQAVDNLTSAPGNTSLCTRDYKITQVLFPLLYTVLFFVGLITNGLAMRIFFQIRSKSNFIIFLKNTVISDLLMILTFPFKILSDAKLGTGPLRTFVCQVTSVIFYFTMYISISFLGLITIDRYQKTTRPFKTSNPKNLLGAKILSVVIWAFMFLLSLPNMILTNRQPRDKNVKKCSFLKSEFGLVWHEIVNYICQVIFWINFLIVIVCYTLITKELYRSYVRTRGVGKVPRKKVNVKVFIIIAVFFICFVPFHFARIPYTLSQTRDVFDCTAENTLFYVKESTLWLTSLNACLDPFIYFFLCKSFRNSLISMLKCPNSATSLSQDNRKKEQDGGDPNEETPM

`CC(C)=CCCC(C)=CCCC(C)=CCOP(=O)(O)OP(=O)(O)O.N.N.N` [FPP, 3,7,11-Trimethyl-2,6,10-dodecatrien-1-yl pyrophosphate ammonium salt] showed an IC50 at P2Y12 receptor [1] of 45 µM. Further, at P2Y12 receptor [1] (FPP 1 M alone (so in the source)), the “effect of compound alone on [35S]GTPγS binding” value was “small, but significant, increase”. Also, at P2Y12 receptor [1] (platelet membranes), the “concentrations at which FPP independently stimulated [35S]GTPγS binding” value is “below 6 μM”. In addition, the “effect on TRAP-stimulated platelet aggregation” value in the assay with human platelets [2] is reported as “unaffected”. In addition, the “antagonistic activity on platelets stimulated by 2-MeSADP” value (from here on “antagonistic activity”) in the assay on washed platelets [3] is listed as “statistically significant effect”. Further, the “effect on LPA-stimulated platelet shape change” value in the assay with human platelets [4] (30 μM FPP, 10 μM LPA, p=0.017) is on record as “potentiated”. Further, the “platelet shape change, compound alone” value in the assay with human platelets [4] (FPP alone) is given as “unable to show an effect”. For the same compound, the “effect on 2-MeSADP-stimulated platelet aggregation” value in the assay on human platelets [5] is “clear, concentration-dependent inhibition”. Besides, the inhibition at 10 µM in the assay on human platelets [5] (Homo sapiens, Platelet, read-out: inhibition of 2-MeSADP-stimulated aggregation) came to 40 ± 5%. In addition, the “effect on epinephrine-stimulated platelet aggregation” value in the assay on human platelets [6] is “unaffected”. The “effect on ADP-stimulated calcium signalling” value with washed platelets [7] (5 μM ADP) is “no statistical significance”. Also, in the assay with washed platelets [7] (thrombin 0.5 U/ml), the “effect on thrombin-stimulated calcium signalling” value is recorded as “no statistical significance”. On P2Y12 receptor [8], the IC50 was 65.8 µM and the “extent of inhibition of [3H]PSB-0413 binding” value is reported as “partial inhibition”. In addition, the “maximal inhibition of [3H]PSB-0413 binding” value at P2Y12 receptor [8] (very high concentrations) is 30–40%. The “effect on LPA-stimulated platelet aggregation” value in the assay with human platelets [9] is recorded as “no effect”.
For the compound `C=C(C)CCOP(=O)(O)OP(=O)(O)O.N.N.N` [IPP, isopentenyl pyrophosphate triammonium salt], the “antagonistic activity” value with washed platelets [3] is on record as “Only FPP displayed a statistically significant effect”.
Same read-out and setting: to `CC(C)=CCOP(=O)(O)OP(=O)(O)O.N.N.N` [DMAPP, γ,γ-dimethylallyl pyrophosphate triammonium salt] belongs “Only FPP displayed a statistically significant effect”.
As to `Nc1c(S(=O)(=O)[O-])cc(Nc2ccc(Nc3ccccc3)c(S(=O)(=O)[O-])c2)c2c1C(=O)c1ccccc1C2=O.[Na+].[Na+]` [PSB-0739, 1-amino-4-[4-phenylamino-sulfophenylamino]-9,10-dioxo-9,10-dihydroanthracene-2-sulfonic acid disodium salt], at P2Y12 receptor [8], the “extent of inhibition of [3H]PSB-0413 binding” value was “complete inhibition” and the “rank order of potency at labelled binding sites” value was “PSB-0739 ([21], [22]). >2-methylthio-ADP > ADP”.
As to `Nc1ncnc2c1ncn2[C@@H]1O[C@H](COP(=O)(O)OP(=O)(O)O)[C@@H](O)[C@H]1O` [ADP, adenosine diphosphate], at P2Y12 receptor [8], the “extent of inhibition of [3H]PSB-0413 binding” value is listed as “complete inhibition” and the “rank order of potency at labelled binding sites” value is “PSB-0739 ([21], [22]). >2-methylthio-ADP > ADP”.
Consider `CC(C)=CCC/C(C)=C/COP(=O)(O)OP(=O)(O)O.N.N.N` [GPP, trans-3,7-dimethyl-2,6-octadienyl pyrophosphate ammonium salt], for which the “antagonistic activity” value in the assay on washed platelets [3] is “Only FPP displayed a statistically significant effect”.
Regarding `CCCSc1nc(N[C@@H]2C[C@H]2c2ccc(F)c(F)c2)c2nnn([C@@H]3C[C@H](OCCO)[C@@H](O)[C@H]3O)c2n1` [ticagrelor, Ticagrelor, reference compound], the “effect on 2-MeSADP dose response curve of [35S]GTPγS binding” value at P2Y12 receptor [1] (60 nM ticagrelor) is “right-shifted the dose response curve”. Besides, the “effect on FPP-stimulated [35S]GTPγS binding” value at P2Y12 receptor [1] (10 μM ticagrelor) is reported as “readily blocked”.
`CC(C)=CCC/C(C)=C/CC/C(C)=C/CC/C(C)=C/COP(=O)(O)OP(=O)(O)O.N.N.N` [GGPP, all trans-3,7,11,15-tetra-methyl-2,6,10,14-hexadecatetraenyl pyrophosphate ammonium salt]: the “antagonistic activity” value in the assay on washed platelets [3] was “Only FPP displayed a statistically significant effect”.
Same read-out and setting: to `CC(C)=CCCC(C)=CCCC(C)=CCOP(=O)(O)O.N.N` [FMP, 3,7,11-trimethyl-2,6,10-dodecatrien-1-yl monophosphate ammonium salt] belongs “Only FPP displayed a statistically significant effect”.
For the compound `CCCCC/C=C\C/C=C\C/C=C\C/C=C\CCCC(=O)NCC(=O)O` [NAG, N-arachidonoylglycine, reference compound], the “effect on 2-MeSADP-stimulated platelet aggregation” value with human platelets [5] is “without effect”. For the same compound, in the assay with human platelets [9], the “effect on LPA-stimulated platelet aggregation” value is “No statistically significant inhibitory effect”.

What is called IC50 is the concentration that inhibits the measured activity by half. A lower IC50 goes with higher potency. In general, inhibition refers to the drop in the measured response relative to a control, in per cent.
